Like-named read-outs stand apart in the source and are kept apart here.
Legend:
[1] = molecular target: recombinant CTSL1 (Fasciola hepatica, UniProt Q7JNQ9); assay: Cathepsin L1; assay type: biochemical
[2] = molecular target: PfM18AAP extracts (soluble freeze-thaw extracts of parasites) (Plasmodium falciparum, UniProt Q8I2J3); assay: Malaria cell lysate assay; assay type: biochemical; details: at ≤5μM
Procedure, shortened: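 Human erythrocytes infected in vitro were washed in PBS and parasites released with saponin. Three freeze-thaw cycles followed and supernatant extracts were kept. Extracts were incubated with test compound plus CoCl2 and aminoacyl-NHMec substrate (given as both H-Glu- and H-Asp-NHMec). Decreased fluorescence from substrate cleavage was taken as inhibition. Vehicle and background controls were included.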

[3] = tested on: P. falciparum infected red blood cells; assay: Parasite growth assay; assay type: cell-based, Plasmodium falciparum; details: 10 μM test concentration
Procedure, shortened: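 Asexual erythrocytic-stage P. falciparum in infected RBCs was incubated with test compound at 10 µM in hypoxanthine-free medium, then 3H-hypoxanthine was added. 3H incorporation was measured after 48 h; reduced incorporation was scored as inhibition. Each plate held vehicle and uninfected-RBC background controls (DMSO ≤1%).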

[4] = molecular target: T1, purified recombinant PfM18AAP (Plasmodium falciparum, UniProt Q8I2J3); assay: Ki determination and mode of inhibition; assay type: biochemical; details: for mode of inhibition of PfM18AAP: comparison of fits, Lineweaver-Burk plots
T1 sequence (Q8I2J3 1-570): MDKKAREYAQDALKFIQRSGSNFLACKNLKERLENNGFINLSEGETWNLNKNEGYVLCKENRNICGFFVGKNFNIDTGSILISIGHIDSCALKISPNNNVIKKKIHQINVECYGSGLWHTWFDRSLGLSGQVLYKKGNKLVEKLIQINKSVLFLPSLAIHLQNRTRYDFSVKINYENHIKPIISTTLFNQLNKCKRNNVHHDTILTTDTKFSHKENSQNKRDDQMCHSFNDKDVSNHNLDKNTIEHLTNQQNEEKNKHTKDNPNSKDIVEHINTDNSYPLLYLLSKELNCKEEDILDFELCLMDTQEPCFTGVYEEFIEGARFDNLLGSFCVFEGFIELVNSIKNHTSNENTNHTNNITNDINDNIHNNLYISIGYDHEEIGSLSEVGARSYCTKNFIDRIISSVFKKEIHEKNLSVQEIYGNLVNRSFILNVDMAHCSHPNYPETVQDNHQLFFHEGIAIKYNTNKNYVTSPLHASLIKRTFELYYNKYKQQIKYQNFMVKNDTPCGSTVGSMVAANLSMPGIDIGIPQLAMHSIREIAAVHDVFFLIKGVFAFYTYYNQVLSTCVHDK

[5] = previous primary screens at SRIMSC; ref PubChem AIDs 1859, 1931, 651959; cited from earlier work
[6] = tested on: mammalian cytotoxicity; details: previous primary screens, where tested; ref PubChem AIDs 1486, 1825; cited from earlier work
[7] = tested on: bacterial viability; details: previous primary screens, where tested; ref PubChem AIDs 449731, 651606; cited from earlier work
[8] = tested on: serotonin receptor; details: previous primary screens; ref PubChem AIDs 612 and 504916; cited from earlier work
[9] = tested on: PfM18AAP; details: cited from earlier work

Row | Structure (SMILES) | mode of inhibition of PfM18AAP [4] | activity in similarly formatted enzymatic inhibition assays [5] | activity in mammalian cytotoxicity screens [6] | activity in bacterial viability screens [7] | activity in cell-based screens at SRIMSC (serotonin receptor screens) [8] | effect of metal ion on PfM18AAP activity [9] | other results
1 | CN1CCc2cccc3c2[C@@H]1Cc1ccc(O)c(O)c1-3.Cl.O [CID 6852389, (S)-(+)-Apomorphine hydrochloride hydrate] | non-competitive | devoid of activity | inactive | inactive | inactive in all cell-based screens tested at the SRIMSC, except for two serotonin receptor screens | – | IC50 ([1]; read-out: IC50 in CTSL1 titration experiments, 10 point titration, triplicate): > 59600 nM; efficacy in P. falciparum lysate assay [2]: 84%; inhibition in 3H hypoxanthine incorporation assay [3]: 87%; Ki ([4]; read-out: Ki (non-linear regression), powder samples, substrate Glu-NHMec): 3390 ± 360 nM
2 | Oc1ccc(CCNc2c3ccccc3nc3ccccc23)cc1O [CID 23724194, 4-[2-(acridin-9-ylamino)ethyl]benzene-1,2-diol] | non-competitive | devoid of activity | inactive | inactive | inactive in all cell-based screens tested at the SRIMSC, except for two serotonin receptor screens | – | IC50 [1]: > 59600 nM; Ki [4]: 1350 ± 150 nM
3 | C[C@H](NC(=O)[C@H](Cc1ccccc1)NC(=O)OCc1ccccc1)C(=O)C=[N+]=[N-] [Z-Phe-Ala diazomethylketone, Z-Phe-Ala-diazomethylketone, reference compound] | – | – | – | – | – | – | IC50 ([1]; read-out: IC50 of positive control in CTSL1 HTS assay, average, N=22 plates): 15.4 nM
4 | [Cl-].[Cl-].[Zn+2] [Zn(II), ZnCl2, reference compound] | – | – | – | – | – | – | concentration at which PfM18AAP is inhibited [9]: > 1 mM
5 | [Cl-].[Cl-].[Co+2] [cobalt] | – | – | – | – | – | enhanced | –
6 | [Mn+2] [manganese] | – | – | – | – | – | enhanced | –

Source: paper PMC4641816 (Journal of biomolecular screening, 2014)
